Measurements published in ChEMBL document CHEMBL3352597, “Heck products of parthenolide and melampomagnolide-B as anticancer modulators that modify cell cycle progression” (Eur J Med Chem, 2014).
Activity calls are given as the source filed them. The rule behind the calls is not given here.

Experiments:
Xenopus [1] = assay: Inhibition of Cyclin B/CDK in immature stage VI Xenopus oocyte by Western blot analysis
Method in brief: (§1)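 Oocytes pre-treated with DMSO or compound, stimulated with progesterone, and lysed at the time 50% of DMSO oocytes reached GVBD. Lysates analysed by 10% gel western blot with phospho-Cdc2 Tyr15 (inhibitory site) and phospho-MAPK antibodies (1:1000), tubulin 1:20,000. Membrane blocked in 1% BSA, 60 min, room temperature.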

[2] = Anticancer activity against human PC3 cells assessed as growth inhibition at 10^-5 M; assay type: functional; details: PC-3, read-out: GI
Method in brief: (§2)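 NCI-60 human tumour cell line panel screened at a single concentration of 10^-5 M; value is percent growth inhibition relative to untreated growth.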

Oocyte [3] = assay: Inhibition of immature stage VI Xenopus oocyte maturation assessed as inhibition of progesterone-mediated maturation measured as germinal vesicle (nuclear) breakdown at 100 uM after overnight incubation; assay type: functional, cell-based
Method in brief: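 Oocytes (20 per well) pre-treated overnight with compound (100 μM final, DMSO) or DMSO vehicle, then stimulated with 2 μg/ml progesterone. GVBD (animal-pole white spot) scored at the time 50% of DMSO controls reach GVBD. Rate relative to control: 1.0 means no difference, above 1.0 acceleration, below 1.0 delay, 0.0 no maturation. Differences over 20% followed up.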

Oocyte [4] = assay: Inhibition of immature stage VI Xenopus oocyte maturation assessed as inhibition of progesterone-mediated maturation measured as germinal vesicle (nuclear) breakdown after overnight incubation; assay type: functional, cell-based; details: Xenopus laevis
[5] = Anticancer activity against human MOLT4 cells assessed as growth inhibition at 10^-5 M; assay type: functional; details: MOLT-4, read-out: GI; method in brief: as §2
Oocyte [6] = assay: Inhibition of immature stage VI Xenopus oocyte maturation assessed as inhibition of progesterone-mediated maturation measured as germinal vesicle (nuclear) breakdown at 1 to 100 uM after overnight incubation; assay type: functional, cell-based
Xenopus [7] = assay: Inhibition of MPF in immature stage VI Xenopus oocyte by Western blot analysis; method in brief: as §1
MCF7 = assay: Anticancer activity against human MCF7 cells assessed as growth inhibition at 10^-5 M; assay type: functional; details: read-out: GI; method in brief: as §2
[8] = Anticancer activity against human RPMI8226 cells assessed as growth inhibition at 10^-5 M; assay type: functional; details: RPMI-8226, read-out: GI; method in brief: as §2
Xenopus [9] = assay: Induction of progesterone-independent of MPF activation in immature stage VI Xenopus oocyte by Western blot analysis
Method in brief: (§3)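 Oocytes treated with DMSO or compound without progesterone, harvested when 50% of treated oocytes completed GVBD, sorted by GVBD status. Lysates run on 10% gel and blotted with phospho-MAPK Thr202/Tyr204 and phospho-Cdc2 Tyr15 antibodies (1:1000), with tubulin as loading control. MPF activation read as Cdc2 dephosphorylation.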

CCRF-CEM = assay: Anticancer activity against human CCRF-CEM cells assessed as growth inhibition at 10^-5 M; assay type: functional; details: read-out: GI; method in brief: as §2
HL-60(TB) = assay: Anticancer activity against human HL-60(TB) cells assessed as growth inhibition at 10^-5 M; assay type: functional; details: read-out: GI
Method in brief: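 NCI 60 panel initial screen at a single concentration of 10^-5 M. Value is reported as percent growth inhibition of the cell line.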

K562 = assay: Anticancer activity against human K562 cells assessed as growth inhibition at 10^-5 M; assay type: functional; details: read-out: GI; method in brief: as §2
Oocyte [10] = assay: Induction of immature stage VI Xenopus oocyte maturation assessed as spontaneous maturation measured as germinal vesicle (nuclear) breakdown at 100 uM after overnight incubation; assay type: functional, cell-based
Method in brief: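 Isolated Xenopus oocytes (20 per well) incubated overnight with compound in DMSO at 100 μM final, no progesterone. The next morning, GVBD is scored as a white spot at the animal pole. Rate is expressed relative to DMSO controls, where 2.0 means spontaneous maturation.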

Oocyte [11] = assay: Induction of immature stage VI Xenopus oocyte maturation assessed as stimulation of progesterone-mediated maturation measured as germinal vesicle (nuclear) breakdown after overnight incubation; assay type: functional, cell-based; details: Xenopus laevis
Xenopus [12] = assay: Induction of progesterone-independent of MAPK activation in immature stage VI Xenopus oocyte by Western blot analysis; method in brief: as §3

With `C/C1=C\CC[C@@]2(C)O[C@@H]2[C@H]2OC(=O)/C(=C/c3ccc(N)cc3)[C@@H]2CC1` the inhibition (Xenopus [1]) was “inactive”, the inhibition of growth at 10 µM [2] was 20.5% and the inhibition (Oocyte [3]) was “Active”. The EC50 (Oocyte [4]) was 5 µM, the inhibition of growth at 10 µM [5] was 24.2% and the inhibition (Oocyte [6]) was “Active”. For the same compound, the inhibition (Xenopus [7]) was “inactive”.

In the case of `C[C@@]12CC/C=C(/CO)CC[C@@H]3/C(=C\c4ccsc4)C(=O)O[C@@H]3[C@@H]1O2`, the inhibition (Oocyte [3]) is reported as “Active”.

In the case of `C/C1=C\CC[C@@]2(C)O[C@@H]2[C@H]2OC(=O)/C(=C/c3ccccc3Br)[C@@H]2CC1`, the inhibition of growth at 10 µM (MCF7) is reported as 24.3%, the inhibition of growth at 10 µM [8] is reported as 21.3% and the Activity (Xenopus [9]) is reported as “Active”. For the same compound, the inhibition of growth at 10 µM [2] was 42.3%, the inhibition of growth at 10 µM (CCRF-CEM) was 22.3% and the inhibition of growth at 10 µM (HL-60(TB)) was 34.1%. The inhibition of growth at 10 µM [5] was 31.2%, the inhibition of growth at 10 µM (K562) was 28.1% and the Activity (Oocyte [10]) was “Active”. The EC50 (Oocyte [11]) was 6 µM and the Activity (Xenopus [12]) was “Active”.
